Source: ChEMBL document CHEMBL1125626, “Synthesis and structure-activity relationship of new cephalosporins with amino heterocycles at C-7. Dependence of the antibacterial spectrum and beta-lactamase stability on the pKa of the C-7 heterocycle” (1991)
In brackets after ≈: the same amount, converted by molar mass.

Tests used:
Escherichia coli [1] = test: Minimum inhibitory concentration against Escherichia coli DC2 (inoculum, 10e4 cfu per spot); format: functional
Method in brief: (§1)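 MIC in µg/mL, determined in Jewell and Permain growth medium with spot inoculation at 10^4 cfu per spot. P99 is described as a constitutive type I lactamase producer.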

Escherichia coli [2] = test: Minimum inhibitory concentration against Escherichia coli DCO (inoculum, 10e4 cfu per spot); format: functional; method in brief: as §1
Escherichia coli [3] = test: Minimum inhibitory concentration against Escherichia coli A8 (inoculum, 10e5 cfu per spot); format: functional
Method in brief: (§2)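 MIC in µg/mL, determined in Jewell and Permain growth medium with spot inoculation at 10^5 cfu per spot.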

Enterobacter cloacae [4] = test: Minimum inhibitory concentration against Enterobacter cloacae A13 (inoculum, 10e5 cfu per spot); format: functional; method in brief: as §2
Enterobacter cloacae [5] = test: Minimum inhibitory concentration against Enterobacter cloacae P99 (inoculum, 10e4 cfu per spot); format: functional; method in brief: as §1
Klebsiella aerogenes [6] = test: Minimum inhibitory concentration against Klebsiella aerogenes X5L (inoculum, 10e4 cfu per spot); format: functional; method in brief: as §1
Klebsiella aerogenes [7] = test: Minimum inhibitory concentration against Klebsiella aerogenes X6 (inoculum, 10e4 cfu per spot); format: functional; method in brief: as §1
Proteus mirabilis = test: Minimum inhibitory concentration against Proteus mirabilis A18 (inoculum, 10e5 cfu per spot); format: functional; method in brief: as §2
Pseudomonas aeruginosa = test: Minimum inhibitory concentration against Pseudomonas aeruginosa A21 (inoculum, 10e5 cfu per spot); format: functional; method in brief: as §2
Staphylococcus aureus [8] = test: Minimum inhibitory concentration against Staphylococcus aureus A4 (inoculum, 10e5 cfu per spot); format: functional; method in brief: as §2
Staphylococcus aureus [9] = test: Minimum inhibitory concentration against Staphylococcus aureus A6 (inoculum, 10e5 cfu per spot); format: functional; method in brief: as §2
Streptococcus pyogenes = test: Minimum inhibitory concentration against Streptococcus pyogenes (inoculum, 10e5 cfu per spot) A1; format: functional; method in brief: as §2
Serratia marcescens = test: Minimum inhibitory concentration against Serratia marcescens A16 (inoculum, 10e5 cfu per spot); format: functional; method in brief: as §2
Enterobacter cloacae [10] = test: Minimum inhibitory concentration against Enterobacter cloacae P99 (inoculum, 10e4 cfu per spot)(type I lactamase producer); format: functional; method in brief: as §1
Escherichia coli [11] = test: Minimum inhibitory concentration against Escherichia coli X4 (inoculum, 10e4 cfu per spot)
Escherichia coli [12] = test: Minimum inhibitory concentration against Escherichia coli TEM X3 (inoculum, 10e4 cfu per spot)(TEM I type lactamase producer)
Klebsiella pneumoniae = test: Minimum inhibitory concentration against Klebsiella pneumoniae A24 (inoculum, 10e5 cfu per spot); format: functional; method in brief: as §2
Proteus vulgaris = test: Minimum inhibitory concentration against Proteus vulgaris Pv9 (inoculum, 10e5 cfu per spot)

| MIC (Escherichia coli [1]) [µg/mL] | MIC (Escherichia coli [2]) [µg/mL] | MIC (Escherichia coli [3]) [µg/mL] | MIC (Enterobacter cloacae [4]) [µg/mL] | MIC (Enterobacter cloacae [5]) [µg/mL] | MIC (Klebsiella aerogenes [6]) [µg/mL] | MIC (Klebsiella aerogenes [7]) [µg/mL] | MIC (Proteus mirabilis) [µg/mL] | MIC (Pseudomonas aeruginosa) [µg/mL] | MIC (Staphylococcus aureus [8]) [µg/mL] | MIC (Staphylococcus aureus [9]) [µg/mL] | MIC (Streptococcus pyogenes) [µg/mL] | MIC (Serratia marcescens) [µg/mL] | MIC (Enterobacter cloacae [10]) [µg/mL] | MIC (Escherichia coli [11]) [µg/mL] | MIC (Escherichia coli [12]) [µg/mL] | MIC (Klebsiella pneumoniae) [µg/mL] | MIC (Proteus vulgaris) [µg/mL] | SMILES |
| --- | --- | --- | --- | --- | --- | --- | --- | --- | --- | --- | --- | --- | --- | --- | --- | --- | --- | --- |
| 0.25 (≈ 0.545 µM) | 64 (≈ 140 µM) | 128 (≈ 279 µM) | > 256 | 64 (≈ 140 µM) | 256 (≈ 558 µM) | 256 (≈ 558 µM) | 32 (≈ 69.8 µM) | > 256 | > 256 | 32 (≈ 69.8 µM) | 32 (≈ 69.8 µM) | > 256 | > 256 | 32 (≈ 69.8 µM) | 64 (≈ 140 µM) |  |  | CC(=O)OCC1=C(C(=O)OC(C)(C)C)N2C(=O)[C@@H](Nc3nc4ccccc4n3C)C2SC1 (some centres not stated) |
| 4 (≈ 8.65 µM) | 8 (≈ 17.3 µM) | 128 (≈ 277 µM) | > 256 | 2 (≈ 4.32 µM) | 40 (≈ 86.5 µM) | 8 (≈ 17.3 µM) | > 256 | > 256 | > 256 | > 256 | > 256 | > 256 | 2 (≈ 4.32 µM) | 2 (≈ 4.32 µM) | 2 (≈ 4.32 µM) | > 256 |  | CC1=C(C(=O)OC(c2ccccc2)c2ccccc2)N2C(=O)[C@@H](NC3=NCC(C)N3)C2SC1 (some centres not stated) |
| 1 (≈ 1.76 µM) | 4 (≈ 7.02 µM) | 40 (≈ 70.2 µM) | > 200 | 4 (≈ 7.02 µM) | > 200 | 8 (≈ 14 µM) | 200 (≈ 351 µM) | > 200 | > 200 | 40 (≈ 70.2 µM) | 40 (≈ 70.2 µM) | > 200 | > 200 | 8 (≈ 14 µM) | 128 (≈ 225 µM) | > 200 |  | CC(=O)OCC1=C(C(=O)OC(c2ccccc2)c2ccccc2)N2C(=O)[C@@H](Nc3nc4c(N)cccc4[nH]3)C2SC1 (some centres not stated) |
| 0.016 (≈ 0.028 µM) | 0.12 (≈ 0.21 µM) | 0.12 (≈ 0.21 µM) | 128 (≈ 224 µM) | 0.12 (≈ 0.21 µM) | 64 (≈ 112 µM) | 0.5 (≈ 0.876 µM) | 0.5 (≈ 0.876 µM) | > 256 | 16 (≈ 28 µM) | 4 (≈ 7.01 µM) |  | 256 (≈ 449 µM) | 128 (≈ 224 µM) | 0.12 (≈ 0.21 µM) | 1 (≈ 1.75 µM) | 2 (≈ 3.5 µM) | 32 (≈ 56.1 µM) | CC(=O)OCC1=C(C(=O)OC(c2ccccc2)c2ccccc2)N2C(=O)[C@@H](Nc3nc4cc(O)ccc4[nH]3)C2SC1 (some centres not stated) |
| 0.25 (≈ 0.418 µM) | 8 (≈ 13.4 µM) | 16 (≈ 26.7 µM) | > 256 | 4 (≈ 6.68 µM) | > 256 | 16 (≈ 26.7 µM) | 32 (≈ 53.5 µM) | > 256 | 256 (≈ 428 µM) | 32 (≈ 53.5 µM) | 8 (≈ 13.4 µM) | > 256 | > 256 | 8 (≈ 13.4 µM) | 16 (≈ 26.7 µM) | 32 (≈ 53.5 µM) |  | CC(=O)OCC1=C(C(=O)OC(c2ccccc2)c2ccccc2)N2C(=O)[C@@H](Nc3nc4cc(C(=O)O)ccc4[nH]3)C2SC1 (some centres not stated) |
| > 256 | > 256 | > 256 | > 256 | > 256 | > 256 | > 256 | > 256 | > 256 | > 256 | > 256 | > 256 | > 256 | > 256 | > 256 | > 256 |  |  | CC1=C(C(=O)OC(C)(C)C)N2C(=O)[C@@H](Nc3nc4ccccc4n3CC(=O)OC(C)(C)C)C2SC1 (some centres not stated) |
| 0.12 (≈ 0.239 µM) | 1 (≈ 1.99 µM) | 1 (≈ 1.99 µM) | > 256 | 2 (≈ 3.99 µM) | > 256 | 2 (≈ 3.99 µM) | 8 (≈ 16 µM) | > 256 | 256 (≈ 510 µM) | 8 (≈ 16 µM) | 4 (≈ 7.98 µM) | > 256 | > 256 | 1 (≈ 1.99 µM) | 16 (≈ 31.9 µM) | 32 (≈ 63.8 µM) | 128 (≈ 255 µM) | CC(=O)Nc1ccc2[nH]c(N[C@@H]3C(=O)N4C(C(=O)OC(C)(C)C)=C(COC(C)=O)CSC34)nc2c1 (some centres not stated) |
| 0.5 (≈ 0.953 µM) | 1 (≈ 1.91 µM) | 2 (≈ 3.81 µM) | 2 (≈ 3.81 µM) | 1 (≈ 1.91 µM) | 8 (≈ 15.2 µM) | 2 (≈ 3.81 µM) | > 256 | > 256 | > 256 | > 256 | 256 (≈ 488 µM) |  | 2 (≈ 3.81 µM) | 1 (≈ 1.91 µM) | 1 (≈ 1.91 µM) | 4 (≈ 7.62 µM) | > 256 | CC1=C(C(=O)OC(c2ccccc2)c2ccccc2)N2C(=O)[C@@H](NC3=NC(c4ccccc4)CN3)C2SC1 (some centres not stated) |
| 32 (≈ 69.2 µM) | 128 (≈ 277 µM) | 40 (≈ 86.5 µM) | > 200 | 64 (≈ 138 µM) | > 200 | 128 (≈ 277 µM) | > 200 | > 200 | > 200 | > 200 | > 200 | > 200 | 128 (≈ 277 µM) | 128 (≈ 277 µM) | 128 (≈ 277 µM) | 40 (≈ 86.5 µM) |  | CC1=C(C(=O)OC(c2ccccc2)c2ccccc2)N2C(=O)[C@@H](NC3=NCCN3C)C2SC1 (some centres not stated) |
